Results from different studies.
Protocols differ between the studies behind these lines.
P2RY14: P2Y purinoceptor 14 (P2RY14, Homo sapiens, UniProt Q15391)
CYP2D6: Cytochrome P450 2D6 (CYP2D6, Homo sapiens, UniProt P10635)
TGFBR1: TGF-beta receptor type-1 (TGFBR1, Homo sapiens, UniProt P36897)
IRAK4: Interleukin-1 receptor-associated kinase 4 (IRAK4, Homo sapiens, UniProt Q9NWZ3)

target	assay	system	setting	IC50 [µM]	Structure (SMILES)
Histone deacetylase 3 (HDAC3, Homo sapiens, UniProt O15379)	enzyme activity, inhibitor, fluorescence	–	–	< 0.002	O=C(NO)c1ccc(Cn2cnc3c(Nc4cccc([N+](=O)[O-])c4)ncnc32)cc1
P2RY14	cAMP, antagonist	–	–	0.0044	CC(C)OC(=O)[C@H](Cc1c[nH]c2ccccc12)NC(=O)COc1ccccc1
CYP2D6	enzyme activity, inhibitor, fluorescence	–	pH 8	4.23	CN(C)C(=O)c1cc2cnc(Nc3ccc(-c4ccc5c(=O)cc(N6CCOCC6)oc5c4)cc3)nc2n1C1CCCC1
TGFBR1	enzyme activity, inhibitor, radiometric	–	–	0.75	Cn1cc(-c2ccnc3ccccc23)c(-c2ccccn2)n1
P2RY14	ligand displacement in cells, flow cytometry	–	–	1.34	O=C(O)c1cc(-c2ccc(-n3cc(CCOP(=O)(O)O)nn3)cc2)c2ccc(-c3ccc(C(F)(F)F)cc3)cc2c1
IRAK4	enzyme activity, inhibitor, radiometric	–	–	0.108	CNC(=O)c1ccccc1Nc1nc(Nc2ccc(CO)cc2)ncc1C#N
P2RY14	ligand displacement in cells, flow cytometry	–	–	0.153	O=C(O)c1cc(-c2ccc(-n3cc(CCO)nn3)cc2)c2ccc(-c3ccc(C(F)(F)F)cc3)cc2c1
IRAK4	enzyme activity, inhibitor, radiometric	–	–	0.0115	CNC(=O)c1ccccc1Nc1nc(Nc2ccnc(CO)c2)ncc1Cl
P2RY14	ligand displacement in cells, flow cytometry	–	–	0.0408	O=C(O)c1cc(-c2ccc(-c3ccncc3)cc2)c2ccc(-c3ccc(C(F)(F)F)cc3)cc2c1
P2RY14	cAMP, antagonist	–	–	0.0106	CC(C)OC(=O)[C@H](Cc1c[nH]c2ccccc12)NC(=O)c1ccc2ncccc2c1
IRAK4	enzyme activity, inhibitor, radiometric	–	–	0.0286	CS(=O)(=NC#N)c1ccccc1Nc1nc(Nc2ccnc(CO)c2)ncc1Cl (stereo not shown)
P2RY14	ligand displacement in cells, flow cytometry	–	–	0.00369	O=C(O)c1cc(-c2ccc(-c3c[nH]nn3)cc2)c2ccc(-c3ccc(C(F)(F)F)cc3)cc2c1
TGFBR1	enzyme activity, inhibitor, radiometric	–	–	7.4	Oc1ccccc1-c1n[nH]cc1-c1ccnc2ccccc12
ltaE (Escherichia coli, UniProt P75823)	enzyme activity, inhibitor	–	–	1900	NCC(=O)O
P2X purinoceptor 7 (P2RX7, Homo sapiens, UniProt Q99572)	ion current, patch clamp	–	–	0.47	C=CCC1c2ccc(OC)c(OC)c2CN2CCc3cc4c(cc3C12)OCO4 (stereo not shown)
P2RY14	ligand displacement in cells, flow cytometry	–	–	0.157	O=C(O)c1cc(-c2ccc(-n3nncc3CCOP(=O)(O)O)cc2)c2ccc(-c3ccc(C(F)(F)F)cc3)cc2c1
CYP2D6	enzyme activity, inhibitor	human, liver microsomes	30 min	27.4	Cc1ccc(OCC(=O)N[C@@H](Cc2c[nH]c3ccccc23)C(=O)OC(C)C)cc1
IRAK4	enzyme activity, inhibitor, radiometric	–	–	0.00447	C#Cc1cnc(Nc2ccnc(CO)c2)nc1Nc1ccccc1S(C)(=O)=NC#N (stereo not shown)
Tyrosine-protein kinase JAK3 (JAK3, Homo sapiens, UniProt P52333)	enzyme activity, inhibitor, ELISA	–	–	1.15	Cc1cc2c(cc1C)N[C@H](c1ccccc1)[C@@H](O)C(=O)N2
IRAK4	enzyme activity, inhibitor, radiometric	–	–	0.00249	CNC(=O)c1ccccc1Nc1nc(Nc2ccc(CO)cc2)ncc1Cl
CYP2D6	enzyme activity, inhibitor	–	–	50	C=CCn1c(=O)c2cnc(Nc3ccc(N4CCN(C)CC4)cc3)nc2n1-c1ccc2c(n1)[C@@](O)(CC)CC2
IRAK4	enzyme activity, inhibitor, radiometric	–	–	0.0126	CNS(=O)(=O)c1ccccc1Nc1nc(Nc2ccc(CO)nc2)ncc1Cl
P2RY14	cAMP, antagonist	–	–	0.0216	CC(C)OC(=O)[C@H](Cc1c[nH]c2ccccc12)NC(=O)c1ccco1
IRAK4	enzyme activity, inhibitor, radiometric	–	–	0.00399	C#Cc1cnc(Nc2ccc(CO)nc2)nc1Nc1ccccc1S(C)(=O)=NC#N (stereo not shown)
P2RY14	cAMP, antagonist	–	–	0.0189	O=C(COc1ccccc1)N[C@@H](Cc1c[nH]c2ccccc12)C(=O)O
